# From PubChem BioAssay
# Rows were chosen to be rich in hits. Some 4.1% of all compounds tested hit in one or more screens of this group.
# Efflux pump mplx – inhibitors of Candida efflux pumps in yeast, primary screen, S. cerevisiae, Nile Red, multiplex. inhibition, % at 10 µM. AID 485275, 2010. 0.44% of 330,000 active. S. cerevisiae Candida pump triplex;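 active = plate passing quality check with inhibition over a set limit, or well fluorescence over plate mean plus 4 SD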;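 note: Nile Red retained in pooled yeast measured as flow cytometry median fluorescence; 0% = buffer negative control and 100% = Enniatin B positive control; higher means more Nile Red kept so more efflux inhibition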
# Tb MetRS inh – T. brucei MetRS inhibitors, primary screen, biochemical, luminescence | purified T. brucei MetRS, ATP depletion, Kinase-Glo luminescence | 0.4% of 360,000 active | inhibition, % at 11.9 µM | methionyl-tRNA synthetase (Trypanosoma brucei brucei);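 active = inhibition above a per-plate cutoff of the control wells' mean inhibition plus 3 SD, cut at about 5.5% in these data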;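 note: 0% = DMSO wells median and 100% = median of wells with control inhibitor compound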
#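 Assay system: T. brucei methionyl-tRNA synthetase, purified | Medium: HEPES buffer with MgCl2, KCl, DTT, spermine, BSA, pyrophosphatase | Compound: 11.9 µM single point | Incubation: 15 min enzyme-compound preincubation, 2 h reaction, 10 min detection, 25 °C | Measured by: Kinase-Glo luciferase luminescence reporting remaining unconsumed ATP | Measure: % inhibition normalized to control-well medians | Replication: Singlicate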
# SMARCA2 activ – SMARCA2 (BRM) function activators, primary screen, cell-based, luminescence, high throughput; MG213 cells, MMTV-luciferase reporter, dexamethasone, overnight; activation, % at 9.1 µM; 1% of 370,000 active; AID 652017, 2013; in the data active = activation above about 7.8%;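 note: 0% = vehicle wells and 100% = reference activator wells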
# H9c2 TAG inh – inhibitors of triacylglycerol accumulation, primary screen, cell-based, uHTS, fluorescence, H9c2; H9c2 cells, Nile Red lipid (TAG) fluorescence; cells loaded with 200 µM oleic acid; inhibition, % at 12.5 µM; 0.66% of 230,000 active;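 active = pattern-corrected inhibition of lipid staining of at least 50% with the nuclear-stain viability signal not falling by more than 50%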;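 note: 0% = DMSO wells and 100% = triacsin C control wells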
# AHR activator – AHR activators, primary screen, cell-based, luminescence, luciferase reporter, human. AID 2796, 2010. AHR-responsive luciferase reporter cells. activation, % at 5 µM. 2.5% of 320,000 active; in the data active = activation above about 47%;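 note: 0% = vehicle wells and 100% = reference agonist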
# Target sequence (P35869 whole entry, looked up): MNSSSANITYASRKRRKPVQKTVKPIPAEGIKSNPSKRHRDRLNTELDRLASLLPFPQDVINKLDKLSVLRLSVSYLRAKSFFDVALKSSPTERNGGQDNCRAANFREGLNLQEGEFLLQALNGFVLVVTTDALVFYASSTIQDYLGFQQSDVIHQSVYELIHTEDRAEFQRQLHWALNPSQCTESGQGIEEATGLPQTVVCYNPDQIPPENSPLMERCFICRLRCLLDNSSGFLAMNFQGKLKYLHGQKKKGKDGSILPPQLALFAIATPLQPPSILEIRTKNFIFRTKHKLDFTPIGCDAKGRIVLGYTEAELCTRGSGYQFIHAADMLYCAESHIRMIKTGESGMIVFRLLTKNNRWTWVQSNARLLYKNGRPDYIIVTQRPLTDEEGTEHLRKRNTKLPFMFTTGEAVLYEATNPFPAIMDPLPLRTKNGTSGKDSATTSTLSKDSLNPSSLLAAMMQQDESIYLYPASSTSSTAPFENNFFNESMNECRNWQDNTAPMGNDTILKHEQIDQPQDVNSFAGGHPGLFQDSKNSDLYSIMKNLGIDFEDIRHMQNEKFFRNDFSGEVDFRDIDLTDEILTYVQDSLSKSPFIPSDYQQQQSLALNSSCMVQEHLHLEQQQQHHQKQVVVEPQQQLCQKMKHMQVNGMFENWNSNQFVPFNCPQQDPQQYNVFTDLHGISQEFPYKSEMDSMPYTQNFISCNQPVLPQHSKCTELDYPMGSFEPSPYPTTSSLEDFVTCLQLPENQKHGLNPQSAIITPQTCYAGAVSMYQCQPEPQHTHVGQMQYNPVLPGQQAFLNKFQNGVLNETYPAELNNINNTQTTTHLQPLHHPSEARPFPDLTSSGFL
# TAG conf – triacylglycerol accumulation inhibitors, retest, confirmation, cell-based, single concentration, Nile Red fluorescence, H9c2; shares compounds with H9c2 TAG inh; H9c2 lipid accumulation; cells loaded with 200 µM oleic acid; inhibition, % at 12.5 µM; 71% of 990 active; AID 651629, 2012;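 active = mean inhibition across replicates of 40% or more; inactive = mean inhibition below 40%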;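 note: plate controls were DMSO only wells for no effect and Triacsin C treated wells for full effect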
# Numbers without * were called inactive; nt = no result given.
SMILES,Efflux pump mplx,Tb MetRS inh,SMARCA2 activ,H9c2 TAG inh,AHR activator,TAG conf
COc1cc(OC)cc(C(=O)N2CC(=O)Nc3ccccc32)c1,0,0,-2,58*,0,63*
COC(=O)[C@]12C[C@H](CC(=O)NCC34CC5CC(CC(C5)C3)C4)C(=O)N(Cc3ccc4c(c3)OCO4)C1=C[C@H](C(C)C)O[C@@H]2C1CC1,nt,nt,-3,nt,nt,nt
CCc1nc(C)c(C(=O)N2CCCC(C(=O)Nc3cccc(-c4cccc(C)c4)c3)C2)o1 (stereo not drawn),0,0,0,50*,7,47*
CC(Cl)C(=O)N1CCC(C(=O)NC2CCCc3ccccc32)CC1 (stereo not drawn),nt,nt,3,nt,nt,nt
O=C(Nc1ccc([N+](=O)[O-])cn1)c1cc(-c2cccc(Br)c2)nc2ccccc12,0,-1,-1,nt,8,nt
CCCCCc1ccc(-c2cn(Cc3ccc(C(=O)c4ccccc4)cc3)nn2)cc1,0,0,0,61*,-2,51*
O=c1cc(-c2cccc(Cl)c2)oc2cccc(O)c12,0,0,1,92*,34,1
NC(Cc1ccc(Cl)cc1)c1csc(NC(=O)NCCc2ccccc2)n1 (stereo not drawn),nt,0,-4,74*,nt,42*
COC(=O)c1cc(NC(=O)c2c(Cl)nc3sccn23)cc(C(=O)OC)c1,0,0,0,70*,2,87*
CC(C)(C)N1C(=O)[C@H]2[C@@H](c3ccc(Br)cc3)N3C(=O)N(c4ccc(Br)cc4)C(=O)[C@@]3(Cc3ccccc3)[C@H]2C1=O,0,0,nt,60*,5,54*
C[C@@]12CCC=C[C@H]1[C@H](c1ccoc1)N(Cc1ccccc1)C2=O,0,0,0,79*,1,12
Cc1cc(Br)ccc1OCCCN1CCC(C(O)(c2ccccc2)c2ccccc2)CC1,nt,nt,-4,nt,nt,nt
Nc1nc2cc3c(cc2cc1C(=O)NCCc1c[nH]c2ccccc12)OCO3,nt,nt,-3,nt,nt,nt
CC(C)CCNCC(O)CON=C1c2ccccc2-c2ccccc21 (stereo not drawn),0,0,2,64*,9,42*
CCOc1ccccc1-c1nc(-c2ccc(NC(=O)Cc3ccccc3OC)cc2)no1,0,-1,-3,71*,25,46*
CC(C)c1ccc(Nc2ncc3c(n2)CCN(C(=O)Nc2ccc(F)c(Cl)c2)C3)cc1,nt,0,-1,87*,nt,88*
Cc1cccc(NC(=O)NNC(=O)c2cc(-c3ccccc3Cl)nc3ccccc23)c1,0,-1,nt,5,5,nt
CCN(C(=O)Cn1nnc(-c2ccncc2)n1)c1ccccc1,nt,nt,-6,nt,nt,nt
O=C(C(=O)N1CCN(C(=O)C2CCCC2)CC1)c1cccc(C(F)(F)F)c1,nt,nt,0,nt,nt,nt
O=C(Nc1ccc([N+](=O)[O-])cn1)c1cc(-c2cccc(Cl)c2)nc2ccccc12,0,0,-1,68*,8,52*
COCCOc1ccc(C(F)(F)F)cc1NC(=O)c1ccc(C)cc1,0,-1,6,nt,36,nt
CCOC(=O)C(=O)N(C)c1c(CC)nc2c(OCCC3CCCCC3)cccn12,nt,0,0,119*,nt,7
O=C(Nc1ccc2oc(-c3cccnc3)nc2c1)c1cc2ccccc2o1,0,-1,-1,52*,-6,25
O=C(NCC1CCCO1)C(c1ccncc1)N(Cc1cccs1)C(=O)CN1C(=O)c2ccccc2S1(=O)=O (stereo not drawn),0,-1,-2,13,1,nt
CCO[C@@H]1OC(C(=O)N2CCN(Cc3ccccc3)CC2)=C[C@H](c2ccc(C(F)(F)F)cc2)[C@H]1CCCO,0,-1,0,53*,4,52*
CCCN1CCCCC(NC(=O)c2ccc(C)cc2C)C1=O (stereo not drawn),nt,nt,-3,nt,nt,nt
COc1cc2c(cc1OC)CN(C(=S)Nc1ccc(Cl)cc1)CC2,0,-1,-6,19,1,nt
Cc1ccccc1NC(=O)N(C)[C@H]1C[C@H]2c3[nH]c4c(-c5ccccc5)cccc4c3CCN2C(=O)[C@H]1[C@H](C)O,nt,nt,3,nt,nt,nt
